# A selection: hits, their analogues and other compounds. The true share with any hit is near 2.4%.
# DNMT1 block – human DNMT1 methyltransferase inhibitors, primary screen, biochemical, molecular beacon, fluorescence, HinP1I cleavage, uHTS. DNA (cytosine-5)-methyltransferase 1 (Homo sapiens), P26358. inhibition (reported as % activation of signal), % at 10 µM. actives 0.83% (n = 360,000); in the data active = inhibition above about 50%
# Target sequence (P26358 504-1616 limits assumed): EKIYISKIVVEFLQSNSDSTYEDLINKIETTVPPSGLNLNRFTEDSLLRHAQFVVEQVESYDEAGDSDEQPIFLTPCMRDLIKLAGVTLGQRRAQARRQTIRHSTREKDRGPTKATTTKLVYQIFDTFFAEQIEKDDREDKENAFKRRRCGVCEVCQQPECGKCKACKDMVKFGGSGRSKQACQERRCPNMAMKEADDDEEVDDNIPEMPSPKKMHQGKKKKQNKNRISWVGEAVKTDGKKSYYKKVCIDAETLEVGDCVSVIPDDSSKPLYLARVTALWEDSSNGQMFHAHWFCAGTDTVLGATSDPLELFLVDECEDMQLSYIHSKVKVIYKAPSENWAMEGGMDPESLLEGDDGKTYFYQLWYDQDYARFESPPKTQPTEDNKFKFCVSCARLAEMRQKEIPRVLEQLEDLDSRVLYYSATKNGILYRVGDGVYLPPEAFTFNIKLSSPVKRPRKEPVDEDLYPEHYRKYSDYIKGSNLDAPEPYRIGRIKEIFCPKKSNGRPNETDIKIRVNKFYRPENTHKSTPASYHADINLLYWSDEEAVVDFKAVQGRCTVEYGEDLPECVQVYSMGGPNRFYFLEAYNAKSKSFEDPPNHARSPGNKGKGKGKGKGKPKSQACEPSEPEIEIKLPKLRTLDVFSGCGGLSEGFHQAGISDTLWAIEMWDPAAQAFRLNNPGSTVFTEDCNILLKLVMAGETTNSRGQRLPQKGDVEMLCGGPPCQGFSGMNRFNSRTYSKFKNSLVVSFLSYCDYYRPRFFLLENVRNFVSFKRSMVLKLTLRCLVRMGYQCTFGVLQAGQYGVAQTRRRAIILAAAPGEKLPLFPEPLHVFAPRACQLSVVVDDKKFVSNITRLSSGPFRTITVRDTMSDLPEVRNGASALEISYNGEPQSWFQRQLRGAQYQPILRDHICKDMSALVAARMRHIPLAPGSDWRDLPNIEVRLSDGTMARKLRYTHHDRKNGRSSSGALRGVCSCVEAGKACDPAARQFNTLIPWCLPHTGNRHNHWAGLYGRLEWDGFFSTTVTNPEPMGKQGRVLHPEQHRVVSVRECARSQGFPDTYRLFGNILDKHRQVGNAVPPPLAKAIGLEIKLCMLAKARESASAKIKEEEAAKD
# SUMO1-SIM PPI – modulators of SUMO1 protein-protein interactions, primary screen, biochemical, uHTS; SUMO1 binding to a labelled peptide, TR-FRET, 1 h; actives 0.33% (n = 360,000); inhibition, % at 20 µM; Small ubiquitin-related modifier 1 (Homo sapiens), P63165; AID 602429, 2012; in the data active = inhibition above about 37%
# STEP block – STEP phosphatase inhibitors, primary screen, biochemical, fluorescence intensity, uHTS | actives 0.25% (n = 360,000) | inhibition, % at 20 µM | recombinant STEP, OMFP fluorogenic substrate | Tyrosine-protein phosphatase non-receptor type 5 (Homo sapiens), P54829;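 active = inhibition at 20 µM, scaled per plate between control wells, above about 37%, limit read from the data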
#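 System: STEP (striatal-enriched tyrosine phosphatase) enzyme, cell-free; medium: Bis-Tris pH 6.0 buffer with DTT, detergent; dosing: 20 µM, 1% DMSO; times: reaction 20 min, ambient temperature; detection: fluorescence, 480/540 nm; read-out basis: normalized % inhibition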
# Scp1 inh – Scp-1 phosphatase inhibitors, primary screen, biochemical, colorimetric, uHTS; Carboxy-terminal domain RNA polymerase II polypeptide A small phosphatase 1 (Homo …; Recombinant Scp1, phosphopeptide, malachite green phosphate absorbance; inhibition, % at 20 µM; actives 0.88% (n = 340,000); AID 493091, 2011;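 active = inhibition above about 50% at 20 µM, limit read from the data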
#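 Incubation: 45 min enzyme reaction at room temperature / System: truncated SCP-1 phosphatase (76-261aa) / Reagent: Phospho 17-mer peptide substrate / Buffer or medium: Acidic Tris acetate buffer with magnesium and detergent / Signal: absorbance at 630 nm / Doses: one concentration, 20 µM, with 1.0% DMSO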
# LMPTP inh – LMPTP phosphatase inhibitors, primary screen, biochemical, fluorescence intensity, uHTS. recombinant LMPTP-A, OMFP fluorogenic substrate. inhibition, % at 20 µM. actives 0.22% (n = 360,000);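 active = compounds that cut the enzyme signal by at least half of the control window in the single-dose screen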
#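 Assay system: LMPTP-A, protein tyrosine phosphatase of low molecular weight / Medium: pH 6.0 Bis-Tris buffer with DTT and Triton X-100 / Schedule: 50 min enzyme reaction at room temperature, protected from light / Measured by: endpoint fluorescence intensity from OMFP dephosphorylation / Read-out basis: % inhibition relative to no-enzyme and uninhibited control wells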
# NadD block – inhibitors of S. aureus NadD, primary screen, biochemical, colorimetric, uHTS | purified NadD enzyme, colorimetric absorbance read-out | AID 602399, 2012 | actives 0.78% (n = 360,000) | Nicotinate-nucleotide adenylyltransferase NadD (Staphylococcus aureus N315) | inhibition, % at 20 µM; in the data active = inhibition above about 26%
# Scp1 confirm – Scp-1 phosphatase inhibitors, retest, confirmation, biochemical, colorimetric, single concentration; inhibition, % at 20 µM; actives 61% (n = 2,500); shares compounds with Scp1 inh; recombinant SCP-1 catalytic domain, phosphate release, malachite green absorbance
# Scp-1 MG ctr – colorimetric readout interference by compounds, confirmation, artefact control for Scp-1 inhibitor project, biochemical, single concentration | apparent inhibition (interference), % at 20 µM | 2,500 tested, under 10 active | Colorimetric interference counterscreen, malachite green absorbance 630 nm | shares compounds with Scp1 inh;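 note: compounds added after enzyme reaction finished so only phosphate colour detection is probed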
# Scp1 DSF – Scp-1 binding by thermal shift, confirmation, orthogonal assay for Scp-1 inhibitor project, biophysical, differential scanning fluorimetry; shares compounds with Scp1 inh; Recombinant SCP1, Sypro Orange thermal shift Tm; thermal shift relative to vanadate control, % at 40 µM; actives 25% (n = 1,500);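 active = substances whose mean melting-temperature shift, as a percentage of the reference inhibitor's shift, reaches about 5.3%, limit read from the data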
# A number is an active result; i = inactive; nt = no result shown; ! = not active in a repeat.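 Rule for the calls, unless noted: active = inhibition of at least 30% at 20 µM; inactive = the rest.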
SMILES,DNMT1 block,SUMO1-SIM PPI,STEP block,Scp1 inh,LMPTP inh,NadD block,Scp1 confirm,Scp-1 MG ctr,Scp1 DSF
O=[N+]([O-])c1ccc(C(O)C[n+]2ccccc2)cc1 (centres undefined),i,i,i,96,i,i,i,i,nt
Cc1cc(=O)[nH]c(SCC(=O)Nc2ccc(S(N)(=O)=O)cc2)n1,i,i,i,51,i,i,48,i,i
CN(C)S(=O)(=O)c1ccc(C(=O)NCC[N+]2(C)CCCCCC2)o1,i,i,i,68,i,i,i,i,nt
C[N+]1(CCCOC(=O)C2(c3ccccc3)CCCC2)CCOCC1,i,i,i,74,i,i,37,i,i
O=[N+]([O-])c1cc2c(c(CSc3ncccn3)c1)OCOC2,i,i,i,i,i,i,nt,nt,nt
O=C(CSc1ncccc1-c1nc2ccccc2[nH]1)NCc1ccco1,i,i,i,55.5,i,i,66.4,i,6.5
COc1ccccc1CNC(=O)c1cnccn1,i,i,i,56,i,i,57,i,i
CCOc1ccc(NC(=O)N(CCCN2CCOCC2)Cc2cccnc2)cc1,i,i,i,i,i,i,nt,nt,nt
Cc1ccc(CNC(=O)CSc2ccsc2[N+](=O)[O-])cc1,i,i,i,i,i,i,nt,nt,nt
CCOc1ccccc1-c1nc2c(s1)CCc1onc(-c3ccc(OC)cc3)c1-2,i,i,i,81,i,i,i,i,nt
O=C(c1cc2cc3ccc(Cl)cc3nc2o1)N1CCN(Cc2ccc3c(c2)OCO3)CC1,i,i,i,i,i,i,nt,nt,nt
COc1ccc(NS(=O)(=O)c2cccc(C(=O)NN=Cc3ccc(OC)c(O)c3)c2)cc1,i,i,i,i,i,i,nt,nt,nt
COc1ccc(-c2noc(CN3CCN(c4ccccc4)CC3)n2)cc1,i,i,i,67.5,i,i,i,i,nt
Cc1ccc(C(=O)CSc2nnc3ccccn23)c(C)c1,i,i,i,i,i,i,nt,nt,nt
CCCc1cnc(N2CCN(C(=S)NC)CC2)nc1,i,i,i,i,i,i,nt,nt,nt
O=C(CN1C(=O)S/C(=C\c2ccc(O)c([N+](=O)[O-])c2)C1=O)Nc1ccc(N2CCOCC2)cc1,i,i,i,62,i,i,60,i,i
O=C(c1cccc(S(=O)(=O)N2CCN(c3ccc(F)cc3)CC2)c1)N1CCCCCCC1,i,i,i,i,i,i,nt,nt,nt
Cc1ccc(NC(=O)CN2CC(C)SC2=NC2CCCCC2)cc1 (centres undefined),i,i,i,79!,i,i,i,i,nt
CN(C)S(=O)(=O)N1CCC(Oc2cccc(C(=O)NCCC3=CCCCC3)c2)CC1,i,i,i,i,i,i,nt,nt,nt
Cc1ccc(NC(=O)c2noc3c2CCc2ccccc2-3)cc1,i,i,i,56,i,i,i,i,nt
CC(C)c1onc(C(=O)N2CCN(c3ccccc3)CC2)c1[N+](=O)[O-],i,i,i,i,i,i,nt,nt,nt
Fc1cc(F)c(NC(=S)N2CCOCC2)c(F)c1,i,i,i,95,i,i,i,i,nt
COc1cc(Br)c(/C=C/c2ccc3cccc(O)c3n2)cc1OC,i,i,i,i,i,i,nt,nt,nt
COc1ccc(C2=C/C(=C\c3cccc(OC(C)=O)c3)C(=O)O2)cc1,i,i,i,i,i,i,nt,nt,nt
CCOC(=O)C1=C(C)NC(=O)NC1c1ccc(Br)o1 (centres undefined),i,i,i,52,i,i,i,i,nt
SMILES,DNMT1 block,SUMO1-SIM PPI,STEP block,Scp1 inh,LMPTP inh,NadD block,Scp1 confirm,Scp-1 MG ctr,Scp1 DSF
C=CCn1c(SCC(=O)NCCOC)nc2scc(-c3ccco3)c2c1=O,i,i,i,52,i,i,i,i,nt
COc1ccc(Cn2nnnc2CN2CCc3ccccc3C2)cc1,i,i,i,i,i,i,nt,nt,nt
CCC[N+]1(CC#CC(O)(c2ccccc2)C2CCCCC2)CCCCC1 (centres undefined),i,i,i,i,i,i,nt,nt,nt
Nc1cc(C(=O)OCC(=O)c2ccc(CC(=O)N3CCOCC3)s2)ccc1Cl,i,i,i,54.2,i,i,39.4,i,6.2
COc1cc(/C=C2\SC(=Nc3ccccc3)NC2=O)cc(Cl)c1O,i,i,i,i,i,i,nt,nt,nt
COc1ccc(/C=N/NC(=O)c2cccc(NC(=O)c3ccc(Cl)cc3)c2)c(OC)c1,i,i,i,83,i,i,66,i,i
CCOC(=O)C1=C(C)NC(C)=C(C(=O)OCC)C1c1ccc(Br)o1,i,i,i,i,i,i,nt,nt,nt
Cc1cccc(NC(=O)CN2C(=O)S/C(=C\c3ccc(O)c([N+](=O)[O-])c3)C2=O)c1,i,i,i,80,i,i,77,i,26
COC(=O)c1c(NC(=O)Cc2cccs2)sc2c1CCCC2,i,i,i,51,i,i,73,i,i
COc1ccc(OCCOc2ccc(C)nc2[N+](=O)[O-])cc1,i,i,i,i,i,i,nt,nt,nt
CCSc1nnc(NC(=O)Cc2ccc(OC)c(OC)c2)s1,i,i,i,i,i,i,nt,nt,nt
C[N+]12CCCCC1[C@@H](CO)CCC2 (some centres undefined),i,i,i,55,i,i,i,i,nt
Cc1ccccc1NC(=O)CN1C(=O)S/C(=C\c2ccc(-c3cc(C(=O)O)ccc3C)o2)C1=O,i,i,i,98,i,41,69,i,i
CN1CCN(c2ccc(CNC(=O)c3ccc(-c4cnn(C)c4)c4ccoc34)cc2)CC1,i,i,i,nt,i,i,nt,nt,nt
CC1(C)CC(N2CCCC2)=CC(=[N+]2CCCCC2)C1,i,i,i,i,i,i,nt,nt,nt
CN1C(=O)c2cccc3c(Cl)ccc(c23)C1=O,i,i,i,i,i,i,nt,nt,nt
